Here are results for one compound from ChEMBL document CHEMBL2380244, “Optimized chemical probes for REV-ERBα” (J Med Chem, 2013).

Activity calls are given as the source filed them. No cut-off for these calls is given here.

Experiment [1] addresses T1, Nuclear receptor subfamily 1 group D member 1 (Homo sapiens) (UniProt P20393).
T1 sequence (whole entry): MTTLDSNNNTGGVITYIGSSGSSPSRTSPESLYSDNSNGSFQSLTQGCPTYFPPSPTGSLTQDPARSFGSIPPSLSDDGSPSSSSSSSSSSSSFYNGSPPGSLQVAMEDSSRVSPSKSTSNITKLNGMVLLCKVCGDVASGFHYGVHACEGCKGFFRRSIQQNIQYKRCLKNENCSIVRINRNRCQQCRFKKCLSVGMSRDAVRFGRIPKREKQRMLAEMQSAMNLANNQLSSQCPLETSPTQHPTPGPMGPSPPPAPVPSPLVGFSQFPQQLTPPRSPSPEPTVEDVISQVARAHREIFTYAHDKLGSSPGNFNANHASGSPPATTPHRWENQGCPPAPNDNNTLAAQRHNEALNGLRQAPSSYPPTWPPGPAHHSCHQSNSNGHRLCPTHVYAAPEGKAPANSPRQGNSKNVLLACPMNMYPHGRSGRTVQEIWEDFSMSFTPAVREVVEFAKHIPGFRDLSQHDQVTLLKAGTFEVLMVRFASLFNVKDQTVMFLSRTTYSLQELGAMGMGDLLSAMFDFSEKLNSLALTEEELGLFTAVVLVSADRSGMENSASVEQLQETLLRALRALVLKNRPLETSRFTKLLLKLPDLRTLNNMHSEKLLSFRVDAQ
Description: Agonist activity at biotinylated REV-ERBalpha (unknown origin) assessed as biotinylated PGC1-beta peptide recruitment after 20 mins by Greiner assay. The gist of the method:
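Biotinylated peptides (final 20 nM) with Eu-W1024 streptavidin (final 20 nM), 20 min RT. Biotinylated REV-ERBα (20 nM) with APC-streptavidin (10 nM), 20 min RT, then 20-fold excess biotin, 15 min RT. Receptor solution added to peptide plates, Eu/APC TR-FRET read. Four wells per peptide averaged, with standard deviation.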

For experiment [2], the species on record is Homo sapiens. The experiment in a line: Selectivity ratio of IC50 for LXRalpha (unknown origin) to EC50 for biotinylated REV-ERBalpha (unknown origin).
The target of experiment [3] is T1, Nuclear receptor subfamily 1 group D member 1 (Homo sapiens). Description: Agonist activity at REV-ERBalpha in human THP1 cells assessed as downregulation of LPS-stimulated IL-6 mRNA expression at 10 uM after 6 hrs by RT-qPCR analysis. The following applies: THP-1. The experiment is classed as cell-based. Put shortly: (§1)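 THP-1 cells sub-cultured in RPMI1640 with 10% FBS, stimulated with LPS 10 μg/mL in presence of DMSO or compound at 10 μM. Transcript read-out by RT-qPCR, normalized to TATA box binding protein.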
On the technique in general: In qPCR the cycle at which signal appears reflects the starting amount.

The target in experiment [4] is T2, Nuclear receptor subfamily 1 group D member 1 (Homo sapiens, UniProt P20393).
T2 sequence (P20393 whole entry): T1 sequence (whole entry)
The experiment in a line: Agonist activity at biotinylated REV-ERBalpha (unknown origin) assessed as increase in biotinylated NCOR peptide recruitment after 1 hr by FRET assay. Put shortly: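 TR-FRET: 20 nM biotinylated REV-ERBα pre-complexed with 10 nM APC-streptavidin, excess biotin added, then mixed with 20 nM biotinylated NCOR1 on 10 nM Eu-streptavidin. MOPS pH 7.5 buffer with NaF, CHAPS, BSA and 10 mM DTT. Added to compound (serial DMSO dilutions of 10 mM stocks), 1 h at RT, Eu/APC read. Data normalized to basal and minimal HTRF, fitted to a 4-parameter logistic.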

Experiment [5] addresses T3, Oxysterols receptor LXR-alpha (Homo sapiens, UniProt Q13133).
T3 sequence (Q13133 whole entry): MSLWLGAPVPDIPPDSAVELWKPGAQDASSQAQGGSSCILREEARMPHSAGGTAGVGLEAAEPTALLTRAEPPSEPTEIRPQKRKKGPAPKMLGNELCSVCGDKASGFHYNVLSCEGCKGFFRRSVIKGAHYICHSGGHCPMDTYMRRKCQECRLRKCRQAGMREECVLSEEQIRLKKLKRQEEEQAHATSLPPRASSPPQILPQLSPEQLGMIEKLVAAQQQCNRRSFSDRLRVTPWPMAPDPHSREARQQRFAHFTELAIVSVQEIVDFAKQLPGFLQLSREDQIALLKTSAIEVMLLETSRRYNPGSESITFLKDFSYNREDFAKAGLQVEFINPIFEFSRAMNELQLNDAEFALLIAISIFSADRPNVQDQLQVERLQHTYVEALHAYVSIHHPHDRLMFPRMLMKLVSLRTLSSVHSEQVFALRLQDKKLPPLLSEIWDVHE
Description: Binding affinity to LXRalpha (unknown origin) by radioligand displacement assay. Background: In a radioligand displacement assay an active substance lowers the binding of a labelled ligand.

Experiment [6] deals with T1, Nuclear receptor subfamily 1 group D member 1 (Homo sapiens). The experiment in a line: Agonist activity at REV-ERBalpha in human U2OS cells assessed as suppression of BMAL1 expression at 20 uM after 40 hrs by luciferase reporter gene assay relative to DMSO-treated control. The experiment is classed as cell-based. Put shortly:
(§2)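 U2OS cells stably carrying a mouse Bmal1-promoter luciferase reporter (hygromycin-selected clone) seeded at confluence in 384-well format. Rhythms synchronized by media change and checked over 48 h. Compound added, then bioluminescence recorded in real time every 20 min for 72 h in a temperature-controlled luminometer. Cells then washed and recovery oscillations in full growth medium monitored as a toxicity counter-screen.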
In general terms: In a reporter assay the amount or activity of a reporter protein is the signal.

The target is the same in experiment [7]. The experiment in a line: Agonist activity at REV-ERBalpha in human U2OS cells assessed as delay of peak of second cycle at 20 uM by luciferase reporter gene assay relative to DMSO-treated control. The experiment is classed as cell-based. Put shortly: as §2
For experiment [8], the target named is T4, Oxysterols receptor LXR-alpha (Homo sapiens) (UniProt Q13133).
T4 sequence (whole entry): T3 sequence (Q13133 whole entry)
The experiment in a line: Agonist activity at LXRalpha in human THP1 cells assessed as upregulation of LPS-stimulated ABCA1 mRNA expression at 10 uM after 6 hrs by RT-qPCR analysis. It counts as cell-based. The following applies: THP-1. Put shortly: as §1

For orientation: EC50 means the concentration at which the effect is half-maximal. The IC50 is the concentration that inhibits the measured activity by half. A higher IC50 goes with lower potency. `CC(C)(C)OC(=O)CN(Cc1ccc(Cl)cc1)Cc1ccc([N+](=O)[O-])s1` [GSK-4112]: the Activity result in experiment [1] is “Dose-dependent effect”; in experiment [6], 6%. Further, the Ratio IC50/EC50 in experiment [2] stood at 10. Further, the outcome in experiment [3] and in experiment [8] was Active. The EC50 in experiment [4] came to 500 nM. This compound had an IC50 in experiment [5] of 5000 nM. Besides, the TIME in experiment [7] is 0 h.
